Source: ChEMBL document CHEMBL2417518, “Vinyl sulfone-based peptidomimetics as anti-trypanosomal agents: design, synthesis, biological and computational evaluation” (J Med Chem, 2013)
Activity calls are given as the source filed them. No cut-off for these calls is given here.

Key:
[1] = Selectivity for bloodstream form of Trypanosoma brucei brucei MITat1.1 over human HL60 cells; design: species or system HL-60
Outline: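 Both were measured by seeding at 2×10^5 cells/ml with varying inhibitor concentrations, reading absorbance at 540 and 595 nm, and comparing to inhibitor-free controls.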

[2] = tested on: Trypanosoma brucei brucei; experiment: Antitrypanosomal activity against bloodstream form of Trypanosoma brucei brucei MITat1.1 after 6 to 8 hrs by Alamar Blue assay; assay type: functional, organism-based; conditions: in the assay text read “after 24 hrs” for “after 6 to 8 hrs”
Outline: (§1)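 T. b. brucei MITat1.1 cultured in HMI-9 with 10% heat-inactivated FBS, subcultured 1:10 every 24 h to stay in log phase, 37°C, 5% CO2. Seeded at 2×10^5 cells/ml with varying inhibitor concentrations or DMSO alone. Alamar Blue added after 6-8 h, total incubation 24 h. Absorbance read at 540 and 595 nm. EC50 from 4-parameter logistic fit of percent inhibition versus controls.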

[3] = tested on: Trypanosoma brucei brucei; experiment: Antitrypanosomal activity against bloodstream form of Trypanosoma brucei brucei MITat1.1 assessed as bigeye phenotype at 0.78 uM after 24 hrs by epifluorescence microscopy relative to untreated control; assay type: functional, organism-based
Outline: (§2)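 Trypanosomes exposed to the stated concentration at 37°C for 24 h, then fixed 10 min at 37°C in 3% (w/v) paraformaldehyde (final). Washed in PBS with 15 mM sodium azide, then in water, and settled on poly-L-lysine coated coverslips. Kinetoplast/nucleus counts and morphology scored by epifluorescence microscopy against an untreated control.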

[4] = tested on: Trypanosoma brucei brucei; experiment: Antitrypanosomal activity against bloodstream form of Trypanosoma brucei brucei MITat1.1 assessed as increase in multinucleate cells at 0.78 uM after 24 hrs by epifluorescence microscopy relative to untreated control; assay type: functional, organism-based; outline: as §2
[5] = tested on: Trypanosoma brucei brucei; experiment: Antitrypanosomal activity against bloodstream form of Trypanosoma brucei brucei MITat1.1 after 24 hrs by Alamar Blue assay
[6] = tested on: Trypanosoma brucei brucei; experiment: Antitrypanosomal activity against bloodstream form of Trypanosoma brucei brucei MITat1.1 assessed as bigeye phenotype at 55.6 uM after 24 hrs by epifluorescence microscopy relative to untreated control; assay type: functional, organism-based; outline: as §2
[7] = tested on: Trypanosoma brucei brucei; experiment: Antitrypanosomal activity against bloodstream form of Trypanosoma brucei brucei MITat1.1 assessed as increase in multinucleate cells at 55.6 uM after 24 hrs by epifluorescence microscopy relative to untreated control; assay type: functional, organism-based; outline: as §2
[8] = tested on: Trypanosoma brucei brucei; experiment: Antitrypanosomal activity against bloodstream form of Trypanosoma brucei brucei; assay type: functional, organism-based; outline: as §1
HL-60 = experiment: Cytotoxicity against human HL60 cells after 48 hrs by Alamar Blue assay; assay type: cell-based; conditions: hl-60, 48 h
Outline: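 HL-60 cells grown in RPMI-1640 with 10% heat-inactivated FBS, penicillin/streptomycin and 2 mM L-glutamine, 37°C, 5% CO2. Seeded at 2×10^5 cells/ml with varying inhibitor concentrations or DMSO alone. Alamar Blue added after 30-32 h, total incubation 48 h. Absorbance read at 540 and 595 nm. EC50 derived from percent signal inhibition versus inhibitor-free controls.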

Structure (SMILES)	Selectivity ratio [1]	Activity [2]	EC50 [2] [nM]	Activity [3]	Activity [4]	EC50 [5] [nM]	Activity [6]	Activity [7]	IC50 [8] [nM]	Activity (HL-60)
Cl.NCCCC[C@@H](/C=C/S(=O)(=O)c1ccccc1)NC(=O)[C@H](Cc1ccccc1)NC(=O)OCc1ccccc1	>2.4	Dose-dependent effect	22400							
O=C(N[C@@H](Cc1ccccc1)C(=O)N[C@H](/C=C/S(=O)(=O)c1ccccc1)CCCCNS(=O)(=O)c1cccc2ccccc12)OCc1ccccc1	>785.7	Dose-dependent effect	70	Active	Active					
CC(C)(C)OC(=O)NCCCC[C@@H](/C=C/S(=O)(=O)c1ccccc1)NC(=O)[C@H](Cc1ccccc1)NC(=O)OCc1ccccc1	>83	Dose-dependent effect				660				
CC(C)(C)OC(=O)NCCCC[C@@H](CCS(=O)(=O)c1ccccc1)NC(=O)[C@H](Cc1ccccc1)NC(=O)OCc1ccccc1	>2.1	Dose-dependent effect				26400				
CC(C)(C)OC(=O)NCCCC[C@@H](/C=C/S(=O)(=O)c1ccc2ccccc2c1)NC(=O)[C@H](Cc1ccccc1)NC(=O)OCc1ccccc1	>53.4	Dose-dependent effect	1030							
CC(C)(C)OC(=O)NCCCC[C@@H](/C=C/S(=O)(=O)c1ccccc1)NC(=O)[C@@H]1CCCN1C(=O)OCc1ccccc1	>5.7	Dose-dependent effect				9960				
CC(C)(C)OC(=O)NCCCC[C@@H](/C=C/S(=O)(=O)c1cccc2ccccc12)NC(=O)[C@H](Cc1ccccc1)NC(=O)OCc1ccccc1	>80.1	Dose-dependent effect				680				
Cc1ccc(S(=O)(=O)NCCCC[C@@H](/C=C/S(=O)(=O)c2ccccc2)NC(=O)[C@H](Cc2ccccc2)NC(=O)OCc2ccccc2)cc1	>220	Dose-dependent effect	250							
CN1CCN(C(=O)N[C@@H](Cc2ccccc2)C(=O)N[C@H](/C=C/S(=O)(=O)c2ccccc2)CCc2ccccc2)CC1 [K-777]	> 9.9	Dose-dependent effect				5560	Active	Active	100	
CC(C)(C)OC(=O)NCCCC[C@@H](/C=C/C(=O)c1ccccc1)NC(=O)[C@H](Cc1ccccc1)NC(=O)OCc1ccccc1	>67.1	Dose-dependent effect	820							Toxic
CC(C)C[C@H](NC(=O)OCc1ccccc1)C(=O)N[C@H](/C=C/S(=O)(=O)c1ccccc1)CCCCNC(=O)OC(C)(C)C	>46.6	Dose-dependent effect	1180							
COc1cc(Br)c(S(=O)(=O)NCCCC[C@@H](/C=C/S(=O)(=O)c2ccccc2)NC(=O)[C@H](Cc2ccccc2)NC(=O)OCc2ccccc2)cc1OC	>177.4	Dose-dependent effect	310							
